Screening data: PubChem BioAssay, several laboratories
A selection: hits, their analogues and other compounds. The true share with any hit is near 4.6%.
UCH37 DUB inh: blocks the human deubiquitinase UCH37; Q9Y5K5; purified proteasome/UCH37, Ub-AMC cleavage fluorescence; inhibition, % (no concentration beside the values); AID 588478; 330,000 compounds, 0.33% hits;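 active means mean inhibition over replicate wells above about 20%, limit read from the data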;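 further: 0% = compound-free wells with enzyme and 100% = wells lacking proteasome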
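Material: Human UCH37 enzyme supplied as purified proteasome complex | Schedule: 30 min preincubation with enzyme, 25 min cleavage at room temperature | Detection: AMC fluorescence 355/460 nm | Measure: % inhibition of Ub-AMC cleavage fluorescence | Controls: Wells without proteasome as full block, compound-free enzyme plus substrate as uninhibited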
PfM18AAP inh: blocks P. falciparum M18 aspartyl aminopeptidase | inhibition, % at 7.35 µM | recombinant PfM18AAP, H-Glu-NHMec fluorogenic cleavage | AID 1822 | 290,000 compounds, 1.2% hits;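 active means inhibition above the campaign mean inhibition over all tested compounds plus 3 SD, cut at about 28% in these data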;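 further: 0% = plate median of test compound wells and 100% = 2 mM ZnCl2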
ALR inh: blocks human ALR sulfhydryl oxidase activity. inhibition, % (test concentration not listed). P55789. purified ALR, DTT oxidation, H2O2 HRP-luminol luminescence. AID 485317. 290,000 compounds, 3.8% hits;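 active means mean replicate inhibition above about 79%, with every replicate also reaching it, limit read from the data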
Target sequence (P55789 whole entry, looked up): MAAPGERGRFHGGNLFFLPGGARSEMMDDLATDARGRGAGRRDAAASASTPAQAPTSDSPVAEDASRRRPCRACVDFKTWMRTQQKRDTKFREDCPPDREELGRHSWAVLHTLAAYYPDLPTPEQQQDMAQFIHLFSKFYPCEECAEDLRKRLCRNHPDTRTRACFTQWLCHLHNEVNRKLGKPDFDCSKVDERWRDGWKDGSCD
Rtt109 HAT inh: inhibitors of Candida albicans Rtt109/Vps75 histone acetyltransferase | Q5AAJ8 | AID 540336 | 330,000 compounds, 0.16% hits | purified Rtt109/Vps75, ThioGlo CoA-SH fluorescence, 4 h | inhibition, % at 34.9 µM;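 active means inhibition of at least 50% in every replicate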
Target sequence (Q5AAJ8 whole entry, looked up): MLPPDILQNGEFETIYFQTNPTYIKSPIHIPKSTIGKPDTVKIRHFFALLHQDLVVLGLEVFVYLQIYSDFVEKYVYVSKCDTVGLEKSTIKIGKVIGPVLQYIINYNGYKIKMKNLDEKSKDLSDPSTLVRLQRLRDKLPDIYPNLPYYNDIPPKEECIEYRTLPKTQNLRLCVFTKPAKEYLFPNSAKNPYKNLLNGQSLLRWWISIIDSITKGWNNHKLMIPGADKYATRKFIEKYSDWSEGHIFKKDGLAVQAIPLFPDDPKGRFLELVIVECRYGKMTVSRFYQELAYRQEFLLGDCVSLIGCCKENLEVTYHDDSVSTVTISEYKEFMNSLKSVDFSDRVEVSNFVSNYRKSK
HDAC3 inhib: blocks human histone deacetylase 3. O15379. recombinant HDAC3, fluorogenic peptide/trypsin coupled, fluorescence. inhibition, % at 8.3 µM. 320,000 compounds, 0.15% hits; in the data active means inhibition above about 26%, passing the limit was not always enough
FAS-TE inh: FAS thioesterase (human) inhibition. P49327. recombinant FAS-TE, OMFH fluorogenic substrate, fluorescence endpoint. inhibition, % at 15 µM. 360,000 compounds, 0.67% hits;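 active means compounds whose normalised, plate-corrected inhibition of enzyme fluorescence in the single-dose primary screen is 50% or more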;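 further: 0% = DMSO with enzyme and 100% = substrate without enzyme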
Active calls of the source: *.

Results for CSc1ccc(C=NN2CCN(Cc3ccccc3)CC2)cc1 ?
UCH37 DUB inh: 0

Results for Cc1nc(-c2cccnc2)sc1C(=O)NN=Cc1ccccc1Cl ?
UCH37 DUB inh: -5

Results for COc1ccc(NC(=O)CSc2nnc(Cc3ccccc3)c(=O)n2N)cc1OC ?
UCH37 DUB inh: 5; ALR inh: 93*; Rtt109 HAT inh: 3; HDAC3 inhib: 4; FAS-TE inh: -5

How did CC(=NNC(=O)c1cc(C)nc2ccc(C)cc12)c1ccncc1 do in these assays?
UCH37 DUB inh: 5

How did O=C(Nc1ccc(O)c(-c2nc3ccccc3s2)c1)c1cccs1 do in these assays?
UCH37 DUB inh: 2; PfM18AAP inh: -9; ALR inh: -2; Rtt109 HAT inh: 1; HDAC3 inhib: 7; FAS-TE inh: 18

How did Cc1ccc(SCC(=O)NN=Cc2ccco2)cc1 do in these assays?
UCH37 DUB inh: 0

Results for O=C(c1ccccc1Br)N1CCc2c([nH]c3ccccc23)C1 ?
UCH37 DUB inh: 5; PfM18AAP inh: 5; ALR inh: 83*; Rtt109 HAT inh: 1; HDAC3 inhib: 3; FAS-TE inh: 7

How did Nc1nnnn1CC(=O)NN=Cc1ccccn1 do in these assays?
UCH37 DUB inh: -1

How did O=C(NC1CCCC1)c1ccc(COCC(F)(F)C(F)F)o1 do in these assays?
UCH37 DUB inh: 1; PfM18AAP inh: 0; ALR inh: 98*; Rtt109 HAT inh: -5; HDAC3 inhib: -4; FAS-TE inh: -1

How did Cc1ccc(NC2CCCN(C(=O)CN3C(=O)CSC3=O)C2)cc1C (centres undefined) do in these assays?
UCH37 DUB inh: 5; PfM18AAP inh: 12; ALR inh: 99*; Rtt109 HAT inh: -3; FAS-TE inh: -1

How did CN=c1scc(-c2ccccc2F)n1/N=C(\C)c1cccnc1 do in these assays?
PfM18AAP inh: 3; ALR inh: 94*; Rtt109 HAT inh: 3; HDAC3 inhib: -1; FAS-TE inh: 7

What do the screens show for `Cc1ccc(S(=O)(=O)NN=Cc2ccc(OS(=O)(=O)c3ccc(C)c([N+](=O)[O-])c3)cc2)cc1`?
UCH37 DUB inh: 6

What do the screens show for `COc1cc(C=NNC(=O)Cc2ccccc2)cc([N+](=O)[O-])c1O`?
UCH37 DUB inh: 22*

What do the screens show for `Cc1ccc2nc(SCC(=O)Nc3cccc(Cl)c3)nc(=O)n2c1`?
UCH37 DUB inh: 0; ALR inh: 97*; Rtt109 HAT inh: -11; HDAC3 inhib: 2; FAS-TE inh: 0

How did CCCC(=NNC(=O)c1csc(C)c1C)c1ccc(Cl)s1 do in these assays?
UCH37 DUB inh: 4

Results for CCOc1ccc(NC(=O)CC2SC(=O)N(c3ccccc3)C2=O)cc1 (centres undefined) ?
UCH37 DUB inh: 9; PfM18AAP inh: 3; ALR inh: 49; Rtt109 HAT inh: 9; HDAC3 inhib: 40*; FAS-TE inh: -8

How did CCN1C(=O)/C(=C2/Sc3ccccc3N2CC)SC1=Nc1ncn[nH]1 do in these assays?
UCH37 DUB inh: 3

Results for COc1ccc(N2C(=O)CC(Sc3n[nH]c(-c4cccc(C)c4)n3)C2=O)cc1 (centres undefined) ?
UCH37 DUB inh: 3; PfM18AAP inh: -36; ALR inh: 99*; HDAC3 inhib: 3; FAS-TE inh: -6

Results for CC(=NNC(=O)c1cccc(O)c1)c1ccc(NC(=O)Cc2ccccc2)cc1 ?
UCH37 DUB inh: 6

What do the screens show for `CCOC(=O)Cn1nnnc1CN1CCN(c2ccc(OC)cc2)CC1`?
UCH37 DUB inh: 0; PfM18AAP inh: 7; ALR inh: 92*; Rtt109 HAT inh: 7; HDAC3 inhib: 2; FAS-TE inh: -6

What do the screens show for `COc1ccc(C=NNC(=O)CCNc2n[nH]c(=O)[nH]c2=O)c(OC)c1`?
UCH37 DUB inh: 7

How did COc1ccc(C(C)=NNC(=O)c2nc(C)cc(C)n2)cc1 do in these assays?
UCH37 DUB inh: 4

What do the screens show for `CCSc1ccc(C(=O)NCC(=O)O)cc1`?
UCH37 DUB inh: 3; PfM18AAP inh: 0; ALR inh: -19; Rtt109 HAT inh: 4; HDAC3 inhib: 1; FAS-TE inh: -7

What do the screens show for `CCN(CC)c1ccc(NC(=O)c2cc(Cl)ccc2OC)cc1`?
UCH37 DUB inh: 1; PfM18AAP inh: 4; ALR inh: 98*; Rtt109 HAT inh: -6; HDAC3 inhib: 9; FAS-TE inh: 21

How did Brc1c(CSc2nnc(-c3ccco3)o2)nc2ccccn12 do in these assays?
UCH37 DUB inh: -3; PfM18AAP inh: -9; ALR inh: 97*; Rtt109 HAT inh: -3; HDAC3 inhib: 3; FAS-TE inh: -6

Results for CCN(CC)c1ccc(/C=C/C(=O)C2C(=O)C=C(C)OC2=O)cc1 (centres undefined) ?
UCH37 DUB inh: 3; PfM18AAP inh: 10; ALR inh: 99*; Rtt109 HAT inh: 4; HDAC3 inhib: 1; FAS-TE inh: -2

What do the screens show for `CCN(CC)c1ccc(NC(=O)c2ccccc2F)cc1`?
UCH37 DUB inh: 4; PfM18AAP inh: 10; ALR inh: 99*; Rtt109 HAT inh: 7; HDAC3 inhib: 13; FAS-TE inh: -2

What do the screens show for `COC(=O)C(=C/C(C)=C/c1cccnc1)C(=O)OC`?
UCH37 DUB inh: 3; PfM18AAP inh: -3; ALR inh: 92*; Rtt109 HAT inh: 11; HDAC3 inhib: -3; FAS-TE inh: -7

Results for COCCn1c(C)cc(C2=NNC(=NC3CC3)SC2)c1C ?
UCH37 DUB inh: 11; PfM18AAP inh: 15; ALR inh: 97*; Rtt109 HAT inh: 22; HDAC3 inhib: 2; FAS-TE inh: -5

Results for CC1(C)CC(NC(=O)N2c3ccccc3Sc3ccccc32)CC(C)(C)N1 ?
UCH37 DUB inh: 5; PfM18AAP inh: -1; ALR inh: 99*; Rtt109 HAT inh: -12; HDAC3 inhib: 1; FAS-TE inh: -5

Results for CCOc1cc(C=NN=C(N)c2nonc2N)cc(Br)c1OCc1ccc(Cl)cc1 ?
UCH37 DUB inh: 9

What do the screens show for `Cc1cc(C)n2nc(SCC(=O)Nc3ccc(F)cc3)nc2n1`?
UCH37 DUB inh: 4; PfM18AAP inh: -2; ALR inh: -3; Rtt109 HAT inh: 14; HDAC3 inhib: -2; FAS-TE inh: -7
